The values below come from ChEMBL document CHEMBL1649516, “Pyrazolopyrimidinediones are selective agents for Helicobacter pylori that suppress growth through inhibition of glutamate racemase (MurI)” (2009).

Assay [1] relates to Helicobacter pylori. Kind of assay: Antibacterial activity against HefC-deficient Helicobacter pylori ARHp80 by CLSI M100-S13 method. The assay is classed as functional. The method in brief: (§1)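 MICs for H. pylori, C. coli and C. jejuni were determined by a previously described susceptibility method. Compounds were in DMSO at 2% final, and 2% DMSO served as the control.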
The subject of assay [2] is Staphylococcus aureus. Kind of assay: Antibacterial activity against Staphylococcus aureus by CLSI M100-S13 method. The assay is classed as functional. The method in brief: (§2)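 Broth MICs were run per CLSI guidelines. Compounds were dissolved in DMSO at 2% final concentration, and 2% DMSO alone served as the control.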
Assay [3] relates to Helicobacter pylori. Nature of the assay: Antibacterial activity against Helicobacter pylori SS1 by CLSI M100-S13 method. The assay is classed as functional. The method in brief:
as §1

For assay [4], the system named is Moraxella catarrhalis. Nature of the assay: Antibacterial activity against Moraxella catarrhalis ATCC 43617 by CLSI M100-S13 method. The assay is classed as functional. The method in brief: as §2
Assay [5] concerns Haemophilus influenzae. Nature of the assay: Antibacterial activity against Haemophilus influenzae ATCC 51907 by CLSI M100-S13 method. The assay is classed as functional. The method in brief: as §2
Assay [6] deals with T1, Glutamate racemase (Helicobacter pylori (strain ATCC 700392 / 26695) (Campylobacterpylori)) (UniProt P56068).
T1 sequence (whole entry): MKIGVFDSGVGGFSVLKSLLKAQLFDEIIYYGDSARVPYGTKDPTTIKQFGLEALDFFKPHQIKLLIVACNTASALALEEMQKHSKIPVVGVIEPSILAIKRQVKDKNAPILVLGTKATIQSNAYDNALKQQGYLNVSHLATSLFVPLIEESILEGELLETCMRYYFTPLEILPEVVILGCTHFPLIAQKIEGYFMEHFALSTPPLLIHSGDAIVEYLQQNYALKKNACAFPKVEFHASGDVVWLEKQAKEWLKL
Nature of the assay: Inhibition of MurI in flaA mutant Helicobacter pylori Hp80.2 overexpressing MurI gene assessed as microbial growth inhibition by CLSI M100-S13 method. The procedure, abridged:
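MIC against H. pylori Hp80.2, a strain built in the wild-type ARHp80 background by replacing flaA with a murI expression construct (pSM116) so that flaA-promoter-driven MurI is overexpressed, confirmed by PCR, sequencing and Western blot. The comparison strain is isogenic Hp80.1, which carries the empty construct. Compounds were dissolved in DMSO, 2% final, with 2% DMSO as control.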

Assay [7] concerns Streptococcus pneumoniae. Nature of the assay: Antibacterial activity against Streptococcus pneumoniae NCTC 7466 by CLSI M100-S13 method. The assay is classed as functional. The settings on record: NCTC7466. The procedure, abridged: as §2
The test system of assay [8] is Helicobacter pylori. Kind of assay: Antibacterial activity against Helicobacter pylori ARHp80 by CLSI M100-S13 method. The assay is classed as functional. The method in brief:
as §1

The test system of assay [9] is Escherichia coli. Nature of the assay: Antibacterial activity against Escherichia coli by CLSI M100-S13 method. The assay is classed as functional. The procedure, abridged:
as §2

Assay [10] concerns Enterococcus faecium. Kind of assay: Antibacterial activity against Enterococcus faecium ATCC 19434 by CLSI M100-S13 method. The assay is classed as functional. The method in brief: as §2
Assay [11] concerns Helicobacter pylori. Nature of the assay: Induction of morphological changes in Helicobacter pylori by phase contrast microscopy. The assay is classed as functional, organism-based. The method in brief:
(§3)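 H. pylori was grown at 37°C in brucella broth with 5% fetal calf serum under microaerophilic gas (5% O2, 10% CO2, 85% N2), then examined for cell shape by phase-contrast microscopy.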

Assay [12] deals with Bacteroides thetaiotaomicron. Kind of assay: Antibacterial activity against Bacteroides thetaiotaomicron clinical isolate by CLSI M100-S13 method. The assay is classed as functional. The method in brief:
(§4)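 Anaerobic MICs run by CLSI broth microdilution guidelines for Bacteroides fragilis. Compounds were dissolved in DMSO at 2% final in all wells, and 2% DMSO served as the solvent control.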

Assay [13] concerns Lactobacillus jensenii. Nature of the assay: Antibacterial activity against Lactobacillus jensenii clinical isolate by CLSI M100-S13 method. The assay is classed as functional.
For assay [14], the system named is Bacteroides fragilis. Nature of the assay: Antibacterial activity against Bacteroides fragilis ATCC 25285 by CLSI M11-S13 broth microdilution method. The assay is classed as functional. The method in brief: as §4
The test system of assay [15] is Prevotella melaninogenica. Kind of assay: Antibacterial activity against Prevotella melaninogenica clinical isolate by CLSI M100-S13 method. The assay is classed as functional. The method in brief: as §4
Assay [16] relates to Campylobacter jejuni. Nature of the assay: Antibacterial activity against Campylobacter jejuni ATCC 33560 by CLSI M100-S13 method. The assay is classed as functional. The procedure, abridged:
as §1

Assay [17] deals with Campylobacter coli. Nature of the assay: Antibacterial activity against Campylobacter coli ATCC 33559 by CLSI M100-S13 method. The assay is classed as functional. The method in brief:
as §1

Assay [18] concerns Fusobacterium necrophorum. Kind of assay: Antibacterial activity against Fusobacterium necrophorum clinical isolate by CLSI M100-S13 method. The assay is classed as functional. The method in brief: as §4
The target in assay [19] is T1, Glutamate racemase (Helicobacter pylori (strain ATCC 700392 / 26695) (Campylobacterpylori)). Kind of assay: Inhibition of MurI in Helicobacter pylori assessed as morphological change at 2 times MIC by phase contrast microscopy. The method in brief:
as §3

For assay [20], the system named is Fusobacterium mortiferum. Nature of the assay: Antibacterial activity against Fusobacterium mortiferum clinical isolate by CLSI M100-S13 method. The assay is classed as functional. The procedure, abridged:
as §4

Assay [21] relates to Clostridioides difficile. Kind of assay: Antibacterial activity against Clostridium difficile clinical isolate by CLSI M100-S13 method. The assay is classed as functional. The method in brief: as §4

≈ marks a conversion by molar mass, not a printed value. Calls of active or inactive are those of the source. The calls are words filed in the database; no cut-off is given here.

On to `CC(C)Cn1c(=O)n(C)c(=O)c2c(-c3ccncc3)n(Cc3cccc4ccccc34)nc21`, for which the MIC in assay [1] is 1 µg/mL (≈ 2.28 µM); in [2] it was over 64 µg/mL; in assay [3] it was 4 µg/mL (≈ 9.1 µM); in [4], over 64 µg/mL; in [5], over 64 µg/mL; in [6], 8 µg/mL (≈ 18.2 µM). Moreover, the MIC in [7] was over 64 µg/mL; in assay [8] it was 4 µg/mL (≈ 9.1 µM); in [9], over 64 µg/mL; in assay [10] it was over 64 µg/mL.

With `C#CCn1c(=O)c2c(-c3cncn3C)n(Cc3ccnc4ccc(Cl)cc34)nc2n(CC2CC2)c1=O`, the MIC in [1] was 0.25 µg/mL (≈ 0.5 µM); in [2], over 64 µg/mL; in assay [3], 2 µg/mL (≈ 4 µM); in assay [6], 8 µg/mL (≈ 16 µM); in assay [8] it was 1 µg/mL (≈ 2 µM); in assay [9] it was over 64 µg/mL.

With `C#CCn1c(=O)c2c(-c3cc(C#N)cn3C)n(Cc3cc(C#N)nc4ccc(Cl)cc34)nc2n(CC2CC2)c1=O`, the MIC in assay [1] was 0.5 µg/mL (≈ 0.911 µM); in [2] it was over 64 µg/mL; in [3] it was 2 µg/mL (≈ 3.64 µM); in assay [6], over 64 µg/mL; in assay [8], 1 µg/mL (≈ 1.82 µM); in [9] it was over 64 µg/mL.

Consider `Cn1cc([S+](C)[O-])cc1-c1c2c(=O)n(C)c(=O)n(CC3CC3)c2nn1Cc1ccnc2ccc(Cl)cc12` (configuration not stated), for which the MIC in [1] is 0.25 µg/mL (≈ 0.466 µM); in [2], over 64 µg/mL; in assay [3] it was 16 µg/mL (≈ 29.8 µM); in assay [4] it was over 64 µg/mL; in assay [5], over 64 µg/mL; in [6], 16 µg/mL (≈ 29.8 µM). Further, the MIC in assay [7] is over 64 µg/mL; in [8] it was 8 µg/mL (≈ 14.9 µM); in assay [9], over 64 µg/mL; in assay [10], over 64 µg/mL.

`CN(C)[C@@H]1C(O)=C(C(N)=O)C(=O)[C@@]2(O)C(O)=C3C(=O)c4c(O)cccc4[C@@](C)(O)[C@H]3C[C@@H]12` [TETRACYCLINE]: the MIC in assay [1] worked out at 0.015 µg/mL (≈ 0.0338 µM); in assay [3], 0.25 µg/mL (≈ 0.563 µM); in [6], 0.13 µg/mL (≈ 0.293 µM); in assay [8] it was 0.13 µg/mL (≈ 0.293 µM). Also, the outcome in assay [11] was Active.

Take `Cn1cc(C#N)cc1-c1c2c(=O)n(C)c(=O)n(CC3CC3)c2nn1Cc1ccnc2ccc(Cl)cc12`: the MIC in [12] was over 64 µg/mL; in [13], over 64 µg/mL; in assay [1], 0.25 µg/mL (≈ 0.5 µM); in assay [2], over 64 µg/mL; in assay [3] it was 1 µg/mL (≈ 2 µM); in assay [14], over 64 µg/mL. Also, the MIC in assay [15] is over 64 µg/mL; in [6], 4 µg/mL (≈ 8 µM); in assay [16] it was over 64 µg/mL; in assay [17], over 64 µg/mL; in assay [18] it was over 64 µg/mL; in assay [8], 0.5 µg/mL (≈ 1 µM). Moreover, the MIC in assay [9], in assay [20] and in [21] was over 64 µg/mL each time. In [19], the Activity result is “Non-toxic”.

Take `CONC(=O)c1cc(-c2c3c(=O)n(C)c(=O)n(CC4CC4)c3nn2Cc2c[nH]c3ccc(C)cc23)n(C)c1`: the MIC in assay [1] was 0.25 µg/mL (≈ 0.485 µM); in assay [2] it was over 64 µg/mL; in assay [3], 16 µg/mL (≈ 31 µM); in [4] it was over 32 µg/mL; in assay [5] it was over 32 µg/mL; in assay [7], over 32 µg/mL. For the same molecule, the MIC in assay [8] was 16 µg/mL (≈ 31 µM); in assay [9] it was over 64 µg/mL; in [10], over 32 µg/mL.
